Assay results from different studies.
Each line is one published result; the experiments were not run side by side. ≈ marks a conversion by molar mass, not a printed value.
Organism: Escherichia coli

CCCCCCCCCCCCCC(O)CC(O)CO (stereo not drawn) — IC50 (microbial growth; broth dilution; ATCC35218): > 200 µg/mL
N=C(N)c1ccc(OCc2ccc3ccc(COc4ccc(C(=N)N)cc4)cc3c2)cc1 — MIC (microbial growth; BW25113): ≥ 200 µg/mL
O=C(N/N=C/c1ccc([N+](=O)[O-])o1)c1ccc(O)cc1 — MIC90 (microbial growth; ATCC25922): 0.49 µg/mL (≈ 1.78 µM)
Cc1ccc(C(C)C)cc1OS(=O)(=O)c1ccccc1 — IC50 (microbial growth; broth dilution; ATCC25922): 113 µg/mL
N=C(N)c1ccc(OCCSCCOc2ccc(C(=N)N)cc2)cc1 — MIC (microbial growth; broth dilution; BW25113): > 200 µg/mL
Cc1ccc(S(=O)(=O)Oc2cc(C(C)C)ccc2C)cc1 — IC50 (microbial growth; broth dilution; ATCC25922): 317 µg/mL (≈ 1040 µM)
CC(C)Oc1c(NC(=O)c2ccc(NC(=O)[C@H](CC(N)=O)NC(=O)c3ccc(NC(=O)C(C)Oc4ccc(C#N)cc4)cc3)cc2)ccc(C(=O)Nc2ccc(C(=O)O)cc2)c1O (stereo partly drawn) — MIC (microbial growth; DSM1116): 0.06 µg/mL (≈ 0.0701 µM)
COc1c(C)c(OC(C)=O)c(C)c(OC(C)=O)c1C(=O)/C=C/c1ccccc1 — MBC (microbial killing; broth dilution; ATCC25922): > 5000 µg/mL
CC1(C)S[C@@H]2[C@H](NC(=O)[C@H](N)c3ccccc3)C(=O)N2[C@H]1C(=O)O — inhibition zone (microbial growth; well diffusion; BW25113; 200 µM): 14 mm
O=C(O)c1cn(C2CC2)c2cc(N3CCNCC3)c(F)cc2c1=O — inhibition zone (microbial growth; disc diffusion; 100 µg/mL; 24 h): 17 mm
COc1ccc(-c2nc3ccccc3n2Cc2ccccc2)cc1OC — MIC (microbial growth; broth dilution; ATCC25922): 64 µg/mL (≈ 186 µM)
CC(C)Oc1c(NC(=O)c2ccc(NC(=O)[C@H](CC(N)=O)NC(=O)c3ccc(NC(=O)c4ccc(S(C)(=O)=O)cc4)cc3)cc2)ccc(C(=O)Nc2ccc(C(=O)O)cc2)c1O — MIC (microbial growth; DSM1116): 2 µg/mL (≈ 2.31 µM)
COc1c(C)c(OC)c2c(c1C)OC(c1ccccc1)CC2=O (stereo not drawn) — MBC (microbial killing; broth dilution; ATCC25922): > 5000 µg/mL
Cc1ccc(C(C)C)cc1OS(=O)(=O)c1cccs1 — IC50 (microbial growth; broth dilution; ATCC25922): 149 µg/mL (≈ 503 µM)
O=c1cccccc1Sc1cccccc1=O — MIC80 (microbial growth; broth dilution; ATCC35218): 13.2 µM (≈ 3.2 µg/mL)
c1ccc(-n2cc(COc3cccc4cccnc34)nn2)cc1 — IC50 (microbial growth; broth dilution; ATCC25922): 408 µg/mL (≈ 1350 µM)
CC1(C)S[C@@H]2[C@H](NC(=O)C(C(=O)O)c3ccccc3)C(=O)N2[C@H]1C(=O)O (stereo partly drawn) — inhibition zone (microbial growth; well diffusion; BW25113; 200 µM): 15 mm
COc1c(C)c(OS(=O)(=O)c2ccc3ccccc3c2)c(C)c(OS(=O)(=O)c2ccc3ccccc3c2)c1C(=O)/C=C/c1ccccc1 — inhibition zone (microbial growth; well diffusion; ATCC25922; 5 µg/mL): 12 mm
Clc1ccc(-c2nc3ccccc3[nH]2)cc1Cl — MIC (microbial growth; broth dilution; ATCC25922): 32 µg/mL (≈ 122 µM)
COc1cc(C=Cc2cc(-c3ccccc3)nc(O)n2)ccc1O — inhibition zone (microbial growth; disc diffusion; ATCC25922; 500 µg/mL): 19.7 mm
O=C1C=C(OCc2cn(-c3ccc(F)cc3)nn2)C(=O)c2ccccc21 — IC50 (microbial growth; broth dilution; ATCC25922): 165 µg/mL (≈ 472 µM)
C[C@H]1NCc2cc(-c3ccc4c(=O)c(C(=O)O)cn(C5CC5)c4c3OC(F)F)ccc21 — MIC50 (microbial growth; broth dilution): ≤ 0.03 µg/mL
Clc1ccc(-n2cc(COc3cccc4cccnc34)nn2)cc1 — IC50 (microbial growth; broth dilution; ATCC25922): 470 µg/mL (≈ 1400 µM)
c1ccc2[nH]c(-c3ccncc3)nc2c1 — MIC (microbial growth; broth dilution; ATCC25922): 128 µg/mL (≈ 656 µM)
